Compound activity as filed in PubChem.
MrgX1 ag: activates human MrgX1 receptor signaling. Q96LB2. MrgX1-HEK293 cells, Fluo-4 calcium fluorescence, agonist mode; hits give high values. B-score at 10 µM. hit rate 0.44% among 310,000;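 active means calcium response B-score plate-corrected fluorescence ratio at least 3 library SD, with starting fluorescence B-score inside 5 SD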
Target sequence (Q96LB2 whole entry, looked up): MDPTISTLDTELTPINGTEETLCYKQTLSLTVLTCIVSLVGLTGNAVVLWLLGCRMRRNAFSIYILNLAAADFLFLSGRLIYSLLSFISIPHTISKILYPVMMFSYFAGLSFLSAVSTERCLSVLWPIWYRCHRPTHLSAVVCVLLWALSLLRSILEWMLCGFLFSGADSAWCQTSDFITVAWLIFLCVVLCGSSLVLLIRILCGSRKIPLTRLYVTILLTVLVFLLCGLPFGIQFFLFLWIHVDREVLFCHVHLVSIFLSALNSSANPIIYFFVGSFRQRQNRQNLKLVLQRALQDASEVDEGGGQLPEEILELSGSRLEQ
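Material: MrgX1-expressing HEK293 cells; input: 15,000 cells per well; doses: test compound given as first of three sequential additions; schedule: overnight plating before 1 h dye loading; technique: Fluo-4 NW calcium-flux fluorescence, kinetic read; evaluation: baseline-normalised fluorescence change ratio, B-scored; control set: plate-wise positive and negative controls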
MrgX1 PAM: allosterically activates human MrgX1 receptor signaling; Q96LB2; MrgX1-HEK293, Fluo-4 calcium flux, FDSS; hits give high values; B-score at 10 µM; hit rate 0.63% among 310,000; AID 588675;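 active means plate-corrected calcium response at least 3 library SD above typical, normal starting fluorescence, not activating the receptor alone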;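 further: compound read alongside a low EC10 to EC30 dose of BAM8-22 agonist; peak minus trough fluorescence over baseline measured at the second addition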
RGS4 act: RGS4 potentiation or activation; HEK293 M3R/inducible RGS4, carbachol calcium flux Fluo4; hits give low values; hit rate 0.92% among 310,000; B-score at 10 µM;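 active means B-score of the integrated calcium signal more than 4 SD below the library mean, with starting fluorescence not abnormally high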;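 further: negative B-score means reduced calcium response which marks RGS4 activation or potentiation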
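Also added: carbachol at ECmax as muscarinic agonist stimulus; Assay system: HEK293 cells with stable M3R and inducible RGS4; Timing: overnight RGS4 induction, 30 min dye load 37 °C, 20 min compound RT; Measured by: Fluo4-AM (2 µM) calcium-flux fluorescence, kinetic read.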
RGS4 inh: human RGS4 inhibition | P49798 | HEK293 M3R/RGS4 inducible, Fluo-4 calcium flux; hits give high values; triggered by carbachol at its EC20 | B-score at 10 µM | hit rate 0.45% among 310,000 | AID 463165;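 active means B-score, a plate-corrected calcium signal, over three deviations above library mean, with baseline fluorescence within five deviations of library mean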;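 further: RGS4 expression induced by doxycycline in cells with stable M3 receptor; B-score is computed from the integrated fluorescence ratio over baseline after carbachol; higher B-score means a larger calcium signal and so more RGS4 inhibition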
Target sequence (P49798 whole entry, looked up): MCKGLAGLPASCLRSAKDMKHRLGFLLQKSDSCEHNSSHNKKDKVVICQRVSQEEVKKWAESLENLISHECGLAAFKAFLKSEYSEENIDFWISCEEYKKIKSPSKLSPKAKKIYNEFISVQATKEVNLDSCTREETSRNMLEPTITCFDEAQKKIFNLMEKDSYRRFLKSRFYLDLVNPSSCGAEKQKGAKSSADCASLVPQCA
MrgX1 antag: antagonists of human MrgX1 receptor; hit rate 1.3% among 310,000; B-score at 10 µM; MRGX1-HEK293 calcium flux, Fluo-4, BAM8-22 antagonism; hits give low values; AID 588676; Q96LB2;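 active means calcium-response B-score plate-corrected more than 3 library SD below zero, starting fluorescence within 5 deviations, no agonist response on first addition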;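 further: peak minus trough fluorescence over baseline after final BAM8-22 challenge near maximal dose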
Starred values were filed as active, the others as inactive; i = inactive; x = not tested or not shown. Compounds with a hit are over-represented: about 3.5% of the library has one in this group of screens.

SMILES	MrgX1 ag	MrgX1 PAM	RGS4 act	RGS4 inh	MrgX1 antag
Cc1cc(C)c2cc3c(N)c(C(=O)N4CCOCC4)sc3nc2c1	i	i	i	i	i
O=C(O)c1ccc(N/N=C/C=C/c2ccc([N+](=O)[O-])o2)cc1	i	i	i	i	-4.6*
COc1cccc(C(=O)Oc2cc(C)[nH]c(=O)c2[N+](=O)[O-])c1OC	i	i	i	i	-4.8*
Cc1cc2c(=O)oc(-c3ccc(F)cc3)nc2s1	i	i	i	i	-23*
Cc1c(Br)c([N+](=O)[O-])nn1CC(=O)NCc1cccs1	i	i	i	i	-4.8*
Cc1nnc(NC(=O)c2cc(-c3ccncc3)nc3c(C)cccc23)s1	i	i	i	i	i
CCOC(=O)C1CCCN(C2=NC(=O)/C(=C/c3ccc(O)c(OCC)c3)S2)C1 (stereo not given)	i	i	i	i	-4.5*
Cc1ccc(S(=O)(=O)Nc2c(O)ccc3ccccc23)cc1	47*	i	i	i	i
COC(=O)c1ccccc1NC(=O)C1CCN(C(=O)Cc2ccccc2)CC1	i	i	i	i	i
O=C(N/N=C/c1cc(Br)c(O)c(Br)c1)c1cc2c(ccc3ccccc32)o1	i	i	-7.3*	i	i
CCOC(=O)[C@@H]1[C@H]2COc3cc(OC)ccc3[C@@H]2N2C(=O)N(c3ccc(Br)cc3)C(=O)[C@]12C	i	i	i	i	i
Cc1ccc(Nc2ncccc2C(N)=O)cc1[N+](=O)[O-]	i	i	i	i	i
CCOC(=O)c1cnc2c(C)cccc2c1NCCc1ccc(OC)c(OC)c1	i	i	-7.4*	i	i
CCCCCCc1cc2cc(C(N)=O)c(=N)oc2cc1O	i	i	-8.1*	i	i
COc1cc(OC)c(C(=O)NC23CC4CC(CC(C4)C2)C3)cc1OC	i	i	i	i	i
O=C(CN(C(=O)CCC(=O)Nc1nccs1)C1CCCC1)NCc1ccc2c(c1)OCO2	i	i	i	i	i
COC(=O)c1ccc(NC(=O)Cn2nnc(-c3cccs3)n2)cc1	i	i	i	i	i
CCC(C)(C)n1nnnc1CN1CCN(C(c2ccccc2)c2ccccc2)CC1	i	i	-7.5*	i	i
Cc1cccc(C)c1NC(=O)/C(=C/c1ccco1)c1ccccc1	i	12*	i	i	i
CCC(Oc1ccc2c(=O)c(-c3ccccc3OC)coc2c1)C(=O)OCc1ccccc1 (stereo not given)	i	i	-7.6*	i	i
CCN(CC)S(=O)(=O)c1cccc(C(=O)N[C@H](C(=O)NCc2ccc(Cl)cc2)C(C)C)c1	i	i	i	i	i
CCOC(=O)C1CCCN(C(=O)c2ccc(C)c([N+](=O)[O-])c2)C1 (stereo not given)	i	i	-8.6*	i	i
O=C(CCCOc1cccc(Br)c1)NCCOc1ccccc1	i	i	i	i	i
Cc1ccc(S(=O)(=O)N(C)C)cc1NC(=O)CCNC(=O)c1ccco1	i	i	i	i	i
CCN(CC)C1CCN(C(=O)c2cc(COc3ccc(F)cc3Cl)on2)C1 (stereo not given)	i	i	-7*	i	i
SMILES	MrgX1 ag	MrgX1 PAM	RGS4 act	RGS4 inh	MrgX1 antag
O=C1NN(c2cccc(Br)c2)C(=O)/C1=C/c1cccs1	30*	i	i	i	i
COc1cc(/C=C2/SC(=S)NC2=O)ccc1OS(=O)(=O)c1ccc(C)cc1	i	i	i	i	-4.7*
Cn1nc(CC(=O)Nc2ncc(Br)s2)c2ccccc2c1=O	i	8.9*	i	i	i
COc1ccc(NC(=O)C(NC(=O)c2ccc(C)cc2)c2ccccc2)cc1 (stereo not given)	i	i	i	i	i
COc1c(C)cc(C(=O)C2CCCN(C(=O)c3ccc4cc[nH]c4c3)C2)cc1C (stereo not given)	i	i	i	i	i
CC(=O)NCCn1c(SCC(=O)NCC2CCCO2)nc2ccccc2c1=O (stereo not given)	i	i	i	i	i
COc1ccc2oc(-c3ccc(NC(=O)c4ccc(N5CCOCC5)c([N+](=O)[O-])c4)cc3)nc2c1	i	i	i	i	i
COc1ccc(OCC(=O)N(Cc2sccc2C)C2CCS(=O)(=O)C2)cc1 (stereo not given)	i	i	i	i	i
COCCCN=C1NN=C(c2cc(C)n(Cc3ccco3)c2C)CS1	i	10*	i	i	i
N#CCCS(=O)(=O)c1nnnn1-c1ccccc1	42*	i	x	x	i
Cc1c(CCOC(=O)CC23CC4CC(CC(C4)C2)C3)sc[n+]1CC(=O)c1ccc(Br)cc1	i	i	-7.5*	i	i
Cc1cc(/C=C2\SC(=S)N(C)C2=O)c(C)n1-c1cccc(O)c1	i	i	i	i	-5.7*
CCCCn1c(Cc2ccccc2)n[nH]c1=S	i	i	-7.4*	i	i
COc1ccccc1CCC(=O)N(C)CC(=O)Nc1ccc(Cl)c(C(F)(F)F)c1	i	i	i	i	i
CSc1nnc(C)c(=O)n1COC(=O)c1ccc([N+](=O)[O-])cc1	i	12*	i	i	i
Cc1cccc(-c2noc(Cc3ccccc3)n2)c1	i	i	i	i	-8.2*
COC(=O)/C=C1/S/C(=N/NC(=O)c2ccccc2C)NC1=O	i	i	i	i	-8.2*
COc1cccc(/C=C2\SC(=S)N(CCCC(=O)N(CCO)c3ccccc3)C2=O)c1	i	i	i	i	i
CSCC[C@H](NC(=O)c1ccc2ccccc2c1)C(=O)N1CCC2(CC1)NCCc1[nH]cnc12	i	i	-7.6*	i	i
C#CCNC(=O)C1=C[C@H](c2ccc(Br)cc2)[C@@H](CCCO)[C@H](OCC)O1	i	i	i	i	i
CCCCCCCCCCOC(=O)C[N+](C)(C)C/C=C(/C)Cl	i	i	i	i	-5.3*
Cc1cccc(N(CC(=O)NCc2ccco2)C(=O)CCC(=O)Nc2nccs2)c1C	i	i	i	i	i
CCOc1cccc(NC(=O)/C(C#N)=C\c2cn(CC(=O)O)c3ccccc23)c1	i	i	i	i	i
COc1cc(NC(=O)COC(=O)[C@@H]2CCCN2S(=O)(=O)c2ccc(Cl)cc2)cc(OC)c1OC	i	8.9*	x	x	i
CC1(OC(=O)c2ccco2)C(=O)C=C2C=C(C3CC3)OC=C2C1=O (stereo not given)	i	i	i	i	-5*
